Source: PubChem (several laboratories)
PKA-R2B activ = activators of human PKA-R2B complex | P22694+P31323 | activation, % at 11.4 µM | 340,000 compounds, 0.079% hits | PKA-R2B holoenzyme dissociation, Cy5-IP20 fluorescence polarization; R2B truncated from residue 108, S112A mutant; 0% DMSO only, 100% 113 µM cGMP;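 active means activation above a cutoff set at the mean over all compounds plus 3 SD, cut at about 18% in these data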;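 further: higher means more holoenzyme dissociation and a rise in polarization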
ATG4B inh = inhibitors of human ATG4B cysteine protease. ATG4B cleavage of LC3-PLA2, NBD-HPC fluorescence, 1 h. inhibition, % at 8.33 µM. 340,000 compounds, 0.51% hits; in the data active means inhibition above about 40%
Target sequence (Q9Y4P1 whole entry, looked up): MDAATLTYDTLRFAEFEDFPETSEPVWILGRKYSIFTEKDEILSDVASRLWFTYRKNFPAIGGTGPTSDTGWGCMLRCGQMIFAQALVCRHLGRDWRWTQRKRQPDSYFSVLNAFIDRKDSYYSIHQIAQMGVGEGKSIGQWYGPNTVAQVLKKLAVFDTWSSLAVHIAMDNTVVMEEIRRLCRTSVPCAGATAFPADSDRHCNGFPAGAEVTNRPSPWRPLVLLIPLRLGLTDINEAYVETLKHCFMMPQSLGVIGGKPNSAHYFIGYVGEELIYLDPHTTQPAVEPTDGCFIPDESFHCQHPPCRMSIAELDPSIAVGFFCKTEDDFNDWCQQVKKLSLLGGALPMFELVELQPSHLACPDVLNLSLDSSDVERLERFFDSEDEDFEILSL
PKA-R1A activ = PKA-R1A complex activation. PKA-R1A dissociation, Cy5-IP20 fluorescence polarization; scaled: DMSO 0%, 113 µM cGMP 100%. activation, % at 11.4 µM. 340,000 compounds, 0.083% hits. AID 504707;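 active means percent activation above the mean of all tested compounds plus 3 SD, cut at about 19% in these data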;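 further: higher means more PKAc released from R1A so a rise in polarization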
HKDC1 inhibitor = HKDC1 (human) hexokinase inhibition; Q2TB90; recombinant HKDC1, G6PDH/diaphorase resazurin coupled fluorescence; inhibition, % at 20 µM; 340,000 compounds, 0.16% hits; AID 493160;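 active means inhibition above about 35% when tested at 20 µM, limit read from the data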
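Test system: recombinant HKDC1 (HK5) hexokinase enzyme, produced in-house; Amount: enzyme 5 µg/mL final; Buffer or medium: Tris pH 8.0 buffer with MgCl2, Tween-20, BSA, BME; Reagent: glucose and ATP substrates; Doses: 20 µM test compound, 1% DMSO; Incubation: 90 min reaction incubation at room temperature, dark; Detection: resorufin fluorescence at 613 nm.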
T cell HTS = modulates CD8 T cell binding to vesicles. 330,000 compounds, 0.068% hits. 2C CD8+ T cell-vesicle binding, flow cytometry; stronger effect = lower value. response (vesicle binding), % at 7 µM;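 active means response, share of CD8 T cells binding vesicles, and their 90th percentile fluorescence all below set limits, cut at about 80% in these data, passing the limit was not always enough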;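 further: values below 100% mean blocked vesicle binding to the CD8+ T cells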
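incubation = binding step 1.5 h, 37 °C, antibody labelling 20 min, ice | test system = 2C mouse CD8+ T cells | read-out basis = percent CD8+ FL2 mean versus row control | controls = Peptide-free naked vesicles (low) and QL9 vesicles with 0.7% DMSO vehicle (high) | detection = flow cytometry of vesicle-bound cells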
PfG6PD inh = PfG6PD (Plasmodium falciparum) enzyme inhibition; 350,000 compounds, 0.78% hits; AID 504690; PfGluPho enzyme, NADPH resazurin-diaphorase fluorescence; inhibition, % at 20 µM;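 active means inhibition reaching at least a set limit at 20 µM in the primary screen, cut at about 59% in these data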
ATG4B confirm = confirmation of human ATG4B inhibitors; shares compounds with ATG4B inh; ATG4B protease fluorescent substrate cleavage assay; inhibition, % at 8.33 µM; 320 compounds, 92% hits; AID 504757; in the data active means inhibition above about 39%
PLA2 counter = PLA2 (human) inhibition in ATG4B counter-screen; shares compounds with ATG4B inh; purified PLA2, NBD-C6-HPC fluorescence, 45 min; inhibition, % at 8.33 µM; 1,600 compounds, 66% hits; AID 588402; in the data active means inhibition above about 50%
Target sequence (P04054 whole entry, looked up): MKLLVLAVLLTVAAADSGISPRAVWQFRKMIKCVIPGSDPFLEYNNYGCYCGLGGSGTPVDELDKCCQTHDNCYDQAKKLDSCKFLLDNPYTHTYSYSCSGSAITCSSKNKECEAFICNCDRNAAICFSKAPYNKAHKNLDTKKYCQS
Of the large screens only hits and unclear results are named; the others gave an inactive call (follow-up assays come after a bar, where shown). This is a sample that favours compounds with a hit; in the whole collection about 1.6% have one here.

O=C1NC(=O)/C(=C\c2ccccc2OCc2ccccc2)S1	ATG4B inh 47 | ATG4B confirm 59 | PLA2 counter inactive
CCc1ccc(Oc2nnnn2-c2ccc(C(N)=O)cc2)cc1	ATG4B inh 60 | PLA2 counter 91
COc1cccc(NC(=O)CSc2nnnn2C2CCCCC2)c1	none (no result: T cell HTS)
CN(C)c1cccc2c1c(NC(=O)Nc1ccc(Cl)cc1Cl)nn2C	none
CCCCOc1ccc(C(=S)N2CCC(C(N)=O)CC2)cc1	ATG4B inh 82 | PLA2 counter 84
COc1ccc(OC)c(-c2csc(N(Cc3ccco3)C(=O)c3cccs3)n2)c1	ATG4B inh 57 | PLA2 counter 72
Fc1ccc2[nH]c3c(NCc4ccccc4)ncnc3c2c1	ATG4B inh 50 | PLA2 counter 65
CC(C)(C)c1ccc(C(=O)NCc2nnc(SCC(=O)NC3CCCCC3)o2)cc1	none
O=C1C2C3C=CC(C3)C2C(=O)N1/N=C/c1cn(Cc2ccccc2)c2ccccc12 (stereo not drawn)	ATG4B inh 48 | PLA2 counter 57
Cc1cc(/C=C2\SC(=S)NC2=O)c(C)n1-c1cccc(O)c1	none
Cc1ccc(OCc2cc(C(=O)NCc3cc(F)ccc3C)no2)cn1	ATG4B inh 50.4 (no result: T cell HTS) | PLA2 counter 54.3
Clc1ccc(C2=CSC3=NCCN23)c(Cl)c1	none
C[C@@H]1CN([C@H](C)CO)C(=O)CCCn2cc(nn2)CO[C@H]1CN(C)S(=O)(=O)c1cccc(C#N)c1	none (no result: ATG4B inh, HKDC1 inhibitor, T cell HTS)
COc1ccc2c(c1)[C@@H]1[C@H](CO2)[C@H](c2ccccc2)[C@]2(C)C(=O)Nc3ccc(C)cc3C(=O)N12	ATG4B inh 46 | PLA2 counter 71
COc1ccc(OC)c(-c2cc(C(=O)N3CCCc4ccccc43)no2)c1	ATG4B inh 47 | ATG4B confirm 68 | PLA2 counter inactive
Cc1ccc(S(=O)(=O)N2C[C@H]3n4c(=O)ccc(=O)n4C[C@H](OC(=O)NCc4ccccc4)[C@@]3(O)C2)cc1	none (no result: ATG4B inh, HKDC1 inhibitor, T cell HTS)
CCc1ccc(NC(=O)COc2cccc(-n3cnnn3)c2)cc1	none
CCOc1cc(/C=N/O)cc(Br)c1OCC	none
COc1ccc(CNc2ccc(-c3ccccc3OC)nn2)cc1	ATG4B inh 48 | PLA2 counter inactive
Cc1ccc(C(C)C)c(OCC(=O)Nc2ccccc2N2CCN(C)CC2)c1	ATG4B inh 54.4 | PLA2 counter 66.3
O=C(CN1CCCCCC1)Nc1nc2ccccc2s1	none (no result: T cell HTS)
Cc1cc(S(=O)(=O)Nc2ncnc3sccc23)ccc1F	none (no result: ATG4B inh, HKDC1 inhibitor, T cell HTS)
O=C(c1ccc(OC2CCN(C/C=C/c3ccc(F)cc3)CC2)cc1)N1CCCC1	ATG4B inh 42.0 | ATG4B confirm 64.3 | PLA2 counter inactive
CC(C)CSC1=NSC2=NC(=O)/C(=C\c3coc4ccccc4c3=O)C(=N)N12	ATG4B inh 50 | PLA2 counter 53
CCCCn1c(/N=C/c2ccccc2NS(=O)(=O)c2ccc(C)cc2)nc2ccccc21	none
O=C(COc1ccccc1[N+](=O)[O-])Nc1ccccc1N1CCCCC1	ATG4B inh 43.2 | PLA2 counter 73.5
CCc1ccc(S(=O)(=O)Nc2ccc(O)c3c(=O)cc(-c4ccccc4Cl)oc23)cc1	none
Cc1c(Cl)cccc1NC(=S)NCCC(c1ccccc1)c1ccccc1	ATG4B inh 91 | PLA2 counter 93
COc1ccc2cc3c(N)c(C(=O)N4CCCC4)sc3nc2c1	none (no result: PKA-R2B activ, PKA-R1A activ)
C[C@H]1CN([C@@H](C)CO)C(=O)CCCn2cc(nn2)CO[C@@H]1CN(C)S(C)(=O)=O	none (no result: ATG4B inh, HKDC1 inhibitor, T cell HTS)
CCSc1n[nH]c2nc3c(c(=O)n12)C1(CCCCC1)Cc1ccccc1-3	none
CCOC(=O)C(=NC(C)CC)NNc1cccc(C(F)(F)F)c1 (stereo not drawn)	ATG4B inh 40.2 | PLA2 counter inactive
CCn1c(COc2ccc(Cl)cc2)nnc1SC1CCc2ccccc2C1=O (stereo not drawn)	ATG4B inh 87.5 | PLA2 counter 83.7
COc1ccccc1-c1cc(C(=O)N2CCCc3ccccc32)no1	none
CCOC(=O)CSc1nc2ccccc2c(=O)n1C1CCCC1	ATG4B inh 44 | PLA2 counter 65
CC1CC(C)(C)CC2(C1)NC(=O)N(CC(=O)Nc1cc([N+](=O)[O-])ccc1F)C2=O (stereo not drawn)	none
CCN(C(=O)Cn1cnc2c1c(=O)n(C)c(=O)n2C)C1CCCCC1	none
Cc1ccc(NC(=S)NNC(=O)c2cccc([N+](=O)[O-])c2)cc1Cl	ATG4B inh 76.9 | PLA2 counter 77.8
Cc1ccc(C)c(OCc2cc(C(=O)N3CCc4sccc4C3)no2)c1	ATG4B inh 45.8 | PLA2 counter 81.1
O=S(=O)(Nc1ccccc1N1CCCCC1)c1ccccc1	none
CCOc1ccc(OCc2ccc(C(=O)N3CCCC(C)C3)cc2)cc1 (stereo not drawn)	none
COc1ccc(C2=NOC(Cn3nc(C(=O)NCc4cccc(Br)c4)cc3-c3ccccc3)C2)cc1 (stereo not drawn)	ATG4B inh 53.2 | PLA2 counter 59.5
CCc1ccc(N2C(=O)CN(Cc3cccs3)C2=S)cc1	ATG4B inh 65 | PLA2 counter 81
CCCCCCc1ccc(N2C[C@H](Cc3ccccc3)[C@@H](CC(=O)Nc3ccccc3)C2=O)cc1	none
O=S(Cc1ccccc1)CC(O)(c1ccc(Cl)cc1)c1ccc(Cl)cc1 (stereo not drawn)	ATG4B inh 55 | PLA2 counter 60
Cc1ccc(/C(=N/Nc2nc3ccccc3s2)C2=C(O)c3ccccc3C2=O)cc1	ATG4B inh 45 | PLA2 counter 65
Cc1ccc(S(=O)(=O)Nc2ccccc2/C=N/c2nc3ccccc3n2C(C)C)cc1	ATG4B inh 54.7 | ATG4B confirm 57.2 | PLA2 counter inactive
Cn1c(=O)c2[nH]c(-c3ccccc3Cl)c(O)c2n(C)c1=O	none
O=C(CSCc1cccc(Cl)c1)Nc1ccccc1-c1ccccc1	ATG4B inh 47.1 | PLA2 counter 51.4
O=c1c2ccccc2nc(SCc2cn3ccsc3n2)n1-c1ccc(F)cc1	ATG4B inh 74.5 | PLA2 counter 71.4
